Laboratory results reported in ChEMBL document CHEMBL1145471, “Small molecule regulators of autophagy identified by an image-based high-throughput screen” (Proc Natl Acad Sci U S A, 2007).
The source made the active and inactive calls. The calls are words filed in the database; no cut-off is given here.

Key:
H4 [1] = test: Increase in long-lived protein degradation in human H4 cells after 1 hr relative to control; format: functional; design: concentration or dose not given beside the values
H4 [2] = test: Induction of light chain 3-GFP level in human H4 cells at 4.5 uM after 24 hrs by high throughput fluorescence microscopy relative to control; format: functional
In short: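 H4 cells stably expressing LC3-GFP, grown in DMEM with 10% FBS, penicillin/streptomycin and 2 mM L-glutamine at 37°C, 5% CO2. Cells were seeded in 96-well plates and exposed to library compounds at 3–12 μM for 24 h, then fixed in 4% paraformaldehyde and stained with 3 μg/ml DAPI. LC3-GFP spot number, size and intensity were measured by high-throughput fluorescence microscopy and expressed relative to DMSO. Triplicates, mean ± SD.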

H4 [3] = test: Decrease in FYVE-RFP+ vesicle intensity per cell in human H4 cells after 4 hrs relative to control; format: functional; design: concentration or dose not given beside the values
In short: (§1)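 H4 cells stably expressing FYVE-RFP (H4-FYVE), grown in DMEM with 10% FBS, penicillin/streptomycin and 2 mM L-glutamine at 37°C, 5% CO2, seeded in 96-well plates and exposed to compound. Fixed in 4% paraformaldehyde, nuclei stained with 3 μg/ml DAPI, FYVE-RFP+ vesicles quantified by high-throughput fluorescence microscopy against DMSO control. Triplicate wells, mean ± SD.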

H4 [4] = test: Increase in light chain 3-GFP+ autophagosome vesicle number per cell in human H4 cells at 4.5 uM after 24 hrs by high throughput fluorescence microscopy relative to control; format: functional
In short: (§2)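 H4 cells stably expressing LC3-GFP were grown in DMEM with 10% FBS and 2 mM L-glutamine at 37°C, 5% CO2. They were exposed to each compound for 24 h, with DMSO as negative and rapamycin as positive control. Cells were then fixed in 4% paraformaldehyde and stained with 3 μg/ml DAPI. High-throughput fluorescence imaging scored LC3-GFP spot number, size and intensity, expressed relative to DMSO. Mean ± SD of triplicates; experiments repeated three times.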

H4 [5] = test: Increase in long-lived protein degradation in human H4 cells after 24 hrs relative to control; format: functional; design: concentration or dose not given beside the values
H4 [6] = test: Decrease in FYVE-RFP+ vesicle intensity per cell in human H4 cells after 8 hrs relative to control; format: functional; design: concentration or dose not given beside the values; in short: as §1
H4 [7] = test: Increase in light chain 3-GFP+ autophagosome vesicle intensity per cell in human H4 cells at 4.5 uM after 24 hrs by high throughput fluorescence microscopy relative to control; format: functional; in short: as §2
H4 [8] = test: Decrease in FYVE-RFP+ vesicle intensity per cell in human H4 cells after 2 hrs relative to control; format: functional; design: concentration or dose not given beside the values; in short: as §1
H4 [9] = test: Increase in long-lived protein degradation in human H4 cells after 2 hrs relative to control; format: functional; design: concentration or dose not given beside the values
H4 [10] = test: Increase in long-lived protein degradation in human H4 cells after 4 hrs relative to control; format: functional; design: concentration or dose not given beside the values
H4 [11] = test: Increase in light chain 3-GFP+ autophagosome vesicle area per cell in human H4 cells at 4.5 uM after 24 hrs by high throughput fluorescence microscopy relative to control; format: functional
In short: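 H4 cells stably expressing LC3-GFP, seeded in 96-well plates and exposed to compound for 24 h; screening concentrations were 3–12 μM, with rapamycin 0.22 μM and bafilomycin A1 0.40 μM. Cells fixed in 4% paraformaldehyde and stained with 3 μg/ml DAPI. Number, size and intensity of LC3-GFP spots measured by high-throughput fluorescence microscopy and expressed as percent of DMSO-treated wells. Rapamycin was the positive control. Triplicate wells, mean ± SD; experiments repeated three times.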

H4 [12] = test: Increase in light chain 3-GFP+ autophagosome vesicle intensity per cell in human H4 cells at 4.9 uM after 24 hrs by high throughput fluorescence microscopy relative to control; format: functional
In short: (§3)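 H4 cells stably expressing LC3-GFP, seeded in 96-well plates and exposed to compound for 24 h; fixed in 4% paraformaldehyde, nuclei stained with 3 μg/ml DAPI. Automated fluorescence microscopy scored number, size and intensity of LC3-GFP spots; values expressed relative to DMSO-treated wells, rapamycin positive control. Triplicate wells, mean ± SD; experiments repeated three times.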

H4 [13] = test: Increase in light chain 3-GFP+ autophagosome vesicle number per cell in human H4 cells at 4.9 uM after 24 hrs by high throughput fluorescence microscopy relative to control; format: functional
In short: (§4)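 H4 cells stably expressing LC3-GFP, kept in DMEM/10% FBS at 37°C, 5% CO2, were seeded in 96-well plates and exposed to compound for 24 h. Cells were then fixed in 4% paraformaldehyde and stained with 3 μg/ml DAPI. Automated fluorescence microscopy scored the number, size and intensity of LC3-GFP spots. Values are percent of DMSO wells, in triplicate, mean ± SD. Rapamycin served as positive control.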

H4 [14] = test: Effect on FYVE-RFP+ vesicle intensity per cell in human H4 cells after 8 hrs relative to control; format: functional; design: concentration or dose not given beside the values; in short: as §1
[15] = target: T1, Serine/threonine-protein kinase mTOR (Homo sapiens, UniProt P42345); test: Effect on mTOR phosphorylation in human H4 cells at 4.9 uM after 4 hrs; format: cell-based
In short: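 H4 cells treated with compound for 4 h; lysates analysed by Western blot using anti-phospho/non-phospho mTOR antibody, with actin as loading control; rapamycin used for comparison. Cells grown in DMEM with 10% FBS, penicillin/streptomycin, 2 mM L-glutamine at 37°C, 5% CO2.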

H4 [16] = test: Effect on FYVE-RFP+ vesicle intensity per cell in human H4 cells after 2 hrs relative to control; format: functional; design: concentration or dose not given beside the values; in short: as §1
H4 [17] = test: Reduction of poly(Q) level in human H4 cells expressing EGFP-Q79-HA after 24 hrs; format: functional, cell-based
In short: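 H4 cells were transiently transfected with an EGFP-Q79-HA expression vector. The medium was replaced 6 h after transfection and compounds were added. Poly(Q) was detected with anti-HA antibody.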

H4 [18] = test: Increase in ratio of light chain 3 subunit 2 to light chain 3 subunit 1 in human H4 cells at 4.9 uM after 4 hrs by Western blot; format: functional, cell-based
In short: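 H4 cells were exposed to compound for 4 h, then lysed. Lysates were blotted with anti-LC3 antibody, with actin as loading control, and the LC3II/LC3I band ratio was taken.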

H4 [19] = test: Induction of light chain 3-GFP level in human H4 cells at 5.0 uM after 24 hrs by high throughput fluorescence microscopy relative to control; format: functional; in short: as §4
H4 [20] = test: Induction of light chain 3-GFP level in human H4 cells at 4.9 uM after 24 hrs by high throughput fluorescence microscopy relative to control; format: functional; in short: as §4
H4 [21] = test: Effect on FYVE-RFP+ vesicle intensity per cell in human H4 cells after 4 hrs relative to control; format: functional; design: concentration or dose not given beside the values; in short: as §1
H4 [22] = test: Increase in FYVE-RFP+ vesicle intensity per cell in human H4 cells after 8 hrs relative to control; format: functional; design: concentration or dose not given beside the values; in short: as §1
H4 [23] = test: Increase in ratio of light chain 3 subunit 2 to light chain 3 subunit 1 in human H4 cells at 3.9 uM after 4 hrs by Western blot; format: functional, cell-based
In short: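 H4 cells were treated with each compound for 4 h, then lysed. Lysates were immunoblotted with anti-LC3 antibody, with actin as loading control. LC3II and LC3I bands were compared as an LC3II/LC3I ratio.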

H4 [24] = test: Increase in light chain 3-GFP+ autophagosome vesicle number per cell in human H4 cells at 3.9 uM after 24 hrs by high throughput fluorescence microscopy relative to control; format: functional; in short: as §4
H4 [25] = test: Increase in FYVE-RFP+ vesicle intensity per cell in human H4 cells after 4 hrs relative to control; format: functional; design: concentration or dose not given beside the values; in short: as §1
[26] = target: T1, Serine/threonine-protein kinase mTOR; test: Effect on mTOR phosphorylation in human H4 cells at 3.9 uM after 4 hrs; format: cell-based
In short: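 H4 cells exposed to compound for 4 h. Lysates analysed by Western blot with anti-phospho and anti-total mTOR antibodies, with actin as loading control. Rapamycin served as reference.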

H4 [27] = test: Increase in light chain 3-GFP+ autophagosome vesicle intensity per cell in human H4 cells at 3.9 uM after 24 hrs by high throughput fluorescence microscopy relative to control; format: functional; in short: as §3
H4 [28] = test: Increase in FYVE-RFP+ vesicle intensity per cell in human H4 cells after 2 hrs relative to control; format: functional; design: concentration or dose not given beside the values; in short: as §1
H4 [29] = test: Increase in light chain 3-GFP+ autophagosome vesicle area per cell in human H4 cells at 3.9 uM after 24 hrs by high throughput fluorescence microscopy relative to control; format: functional; in short: as §3
H4 [30] = test: Induction of light chain 3-GFP level in human H4 cells at 3.9 uM after 24 hrs by high throughput fluorescence microscopy relative to control; format: functional; in short: as §4

Work on COC1=C2C[C@@H](C)C[C@H](OC)[C@H](O)[C@@H](C)/C=C(\C)[C@H](OC(N)=O)[C@@H](OC)/C=C\C=C(/C)C(=O)NC(=CC1=O)C2=O [GELDANAMYCIN] yielded an Activity (H4 [1]) of 87.25%, an Activity (H4 [2]) of 81.41% and an Activity (H4 [3]) of 41.33%. It also gave an Activity (H4 [4]) of 313.52%, an Activity (H4 [5]) of 72.93% and an Activity (H4 [6]) of 39.26%. It also gave an Activity (H4 [7]) of 546.8%, an Activity (H4 [8]) of 35.18% and an Activity (H4 [9]) of 74.67%. For the same molecule, the Activity (H4 [10]) was 87.795% and the Activity (H4 [11]) was 398.91%.
Work on CN(C)C(=O)C(CCN1CCC(O)(c2ccc(Cl)cc2)CC1)(c1ccccc1)c1ccccc1 [LOPERAMIDE] yielded an Activity (H4 [1]) of 78.7%, an Activity (H4 [12]) of 666.5% and an Activity (H4 [13]) of 235.49%. For the same molecule, the Activity (H4 [14]) was 95.7%, the Activity [15] was “inactive” and the Activity (H4 [16]) was 115.39%. The Activity (H4 [5]) was 139.19%, the Activity (H4 [17]) was “Dose-dependent effect” and the Activity (H4 [18]) was “Active”. The Activity (H4 [19]) was 339.4%, the Activity (H4 [20]) was 126.76% and the Activity (H4 [9]) was 122.1%. It also gave an Activity (H4 [10]) of 125.21% and an Activity (H4 [21]) of 123.62%.
For COC(=O)C1=C(C)NC(C)=C(C(=O)OCCCN2CCC(c3ccccc3)(c3ccccc3)CC2)[C@H]1c1cccc([N+](=O)[O-])c1 [NIGULDIPINE], the Activity (H4 [1]) was 71.65%, the Activity (H4 [22]) was 125.53% and the Activity (H4 [23]) was “Active”. For the same molecule, the Activity (H4 [5]) was 117.85%, the Activity (H4 [24]) was 282.89% and the Activity (H4 [17]) was “Dose-dependent effect”. The Activity (H4 [25]) was 148.26%, the Activity [26] was “inactive” and the Activity (H4 [27]) was 777.92%. For the same molecule, the Activity (H4 [28]) was 147.18%, the Activity (H4 [29]) was 405.33% and the Activity (H4 [9]) was 107.42%. The Activity (H4 [10]) was 105.68% and the Activity (H4 [30]) was 132.78%.
